PMC10633821 (RSC Advances, 2023)
Blank lines part the entries; values can stand above or below the compound they belong to.

Legend:
Type in all cases: cell-based
MCF-7 cells [1] = assay: MTT assay, anti-proliferative activity on MCF-7 cells; settings: Homo sapiens, MCF7, 48 h, read-out: IC50, growth/viability of MCF-7 cells
MCF-7 cells [2] = assay: Annexin V-FITC/PI assay of apoptosis and necrosis; settings: MCF-7, 3b at IC50 (1.85 μM), 48 h
Method in brief: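 MCF-7 cells were treated for 48 h, then harvested and washed twice in PBS by centrifugation (180 g, 10 min, 4 °C). Cells were resuspended in binding buffer with Annexin V-FITC for 10 min at ambient temperature, then diluted with more binding buffer. PI was added immediately before FACS Calibur flow cytometry to separate apoptotic from necrotic cells.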

[3] = biological target: human DNA topoisomerase II-β (TOPII-β) (Homo sapiens, UniProt Q02880); assay: Topoisomerase II activity in MCF-7 cells; settings: ELISA kit
Chain of human DNA topoisomerase II-β (TOPII-β) (Q02880 whole entry): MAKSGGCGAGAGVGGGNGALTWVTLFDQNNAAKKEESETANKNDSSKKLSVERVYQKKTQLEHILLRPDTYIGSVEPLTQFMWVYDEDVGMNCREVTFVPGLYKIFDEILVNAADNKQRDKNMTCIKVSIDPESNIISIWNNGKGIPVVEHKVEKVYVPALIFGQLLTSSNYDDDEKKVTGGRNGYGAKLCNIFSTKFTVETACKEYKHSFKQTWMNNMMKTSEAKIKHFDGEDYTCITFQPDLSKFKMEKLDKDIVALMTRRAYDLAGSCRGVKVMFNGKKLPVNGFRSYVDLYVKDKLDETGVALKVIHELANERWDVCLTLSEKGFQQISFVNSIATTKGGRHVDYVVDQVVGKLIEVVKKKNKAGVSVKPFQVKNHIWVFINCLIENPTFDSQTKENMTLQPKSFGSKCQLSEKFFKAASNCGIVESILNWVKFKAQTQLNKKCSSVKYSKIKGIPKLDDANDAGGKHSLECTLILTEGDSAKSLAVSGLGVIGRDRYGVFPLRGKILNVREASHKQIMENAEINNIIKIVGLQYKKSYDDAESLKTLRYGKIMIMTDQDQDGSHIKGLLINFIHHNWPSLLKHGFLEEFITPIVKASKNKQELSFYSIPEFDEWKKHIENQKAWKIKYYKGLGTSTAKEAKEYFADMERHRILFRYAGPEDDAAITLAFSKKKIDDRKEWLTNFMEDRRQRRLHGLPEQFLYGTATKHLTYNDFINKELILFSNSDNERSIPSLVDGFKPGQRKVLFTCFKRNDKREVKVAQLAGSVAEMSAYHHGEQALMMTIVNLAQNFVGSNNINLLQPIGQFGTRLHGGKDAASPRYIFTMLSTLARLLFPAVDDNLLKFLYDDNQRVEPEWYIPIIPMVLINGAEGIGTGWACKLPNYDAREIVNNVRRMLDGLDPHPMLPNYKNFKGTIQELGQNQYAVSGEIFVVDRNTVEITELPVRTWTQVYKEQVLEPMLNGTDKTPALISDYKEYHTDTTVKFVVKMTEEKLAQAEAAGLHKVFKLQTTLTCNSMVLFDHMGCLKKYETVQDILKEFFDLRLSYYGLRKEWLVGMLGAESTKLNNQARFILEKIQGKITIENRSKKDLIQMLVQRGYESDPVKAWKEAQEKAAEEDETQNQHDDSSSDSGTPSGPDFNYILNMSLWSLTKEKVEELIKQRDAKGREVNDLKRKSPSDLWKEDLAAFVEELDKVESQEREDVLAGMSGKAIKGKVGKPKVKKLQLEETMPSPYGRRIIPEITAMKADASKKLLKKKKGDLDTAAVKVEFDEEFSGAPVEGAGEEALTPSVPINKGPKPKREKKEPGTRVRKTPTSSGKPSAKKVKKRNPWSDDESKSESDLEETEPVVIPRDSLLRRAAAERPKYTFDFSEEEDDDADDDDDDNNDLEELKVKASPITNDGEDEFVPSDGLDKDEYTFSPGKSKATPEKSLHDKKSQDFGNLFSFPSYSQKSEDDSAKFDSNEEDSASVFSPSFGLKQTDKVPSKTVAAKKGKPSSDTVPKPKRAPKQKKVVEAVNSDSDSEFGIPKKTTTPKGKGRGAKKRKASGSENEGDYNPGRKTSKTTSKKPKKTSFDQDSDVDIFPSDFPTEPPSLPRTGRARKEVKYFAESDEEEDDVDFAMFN
Method in brief: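 Sandwich ELISA for human TOPII-β, run per the kit protocol. Standards and samples were incubated 2 h at 37 °C, then biotin-antibody 1 h at 37 °C, three washes, HRP-avidin 1 h at 37 °C and five washes. TMB substrate was added for 15–30 min at 37 °C in the dark, then stop solution. OD450 was read within 5 min, in triplicate.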

[4] = MTT assay, cytotoxicity on normal breast cells MCF-10A; settings: human, MCF-10A cells (normal breast cells)
MCF-7 cells [5] = assay: Cell cycle analysis by flow cytometry; settings: MCF-7, 3b at IC50 (1.85 μM), 48 h
Method in brief: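 MCF-7 cells were seeded, held 12 h at 37 °C, then treated for 48 h. Cells were collected and fixed in 75% ethanol at 20 °C for 18 h. They were rinsed in PBS, centrifuged, and exposed to RNase plus propidium iodide. DNA content was read by FACS Calibur flow cytometry to give cell-cycle phase distribution.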

- IC50 (MCF-7 cells [1]): 4.08 µM
Structure (SMILES): COc1cccc2cc(-c3cnc4ccccc4n3)c(=O)oc12 [compound 4b, 2-(8-Methoxycoumarin-3-yl)-quinoxaline]

- IC50 (MCF-7 cells [1]): 55 µM
Structure (SMILES): COc1ccc(Br)c2cc(-c3cnc4ccccc4n3)c(=O)oc12 [compound 5, 2-(5-bromo-8-methoxy-coumarin-3-yl)-quinoxaline]

- IC50 (MCF-7 cells [1]): 8.6 µM
Structure (SMILES): Oc1c(N=Nc2ccccc2)cc(Br)cc1C1=CNc2ccccc2N1 [compound 7, 2-(5-bromo-3-phenylazo-2-hydroxyphenyl)-1,4-dihydro quinoxaline]

Structure (SMILES): COc1cccc2cc(C3=Nc4ccccc4NC3)c(=O)oc12 [compound 3b, 2-(8-Methoxy-coumarin-3yl)-3,4-dihydroquinoxaline]
- increase in early apoptosis vs untreated control (MCF-7 cells [2]): 51.7 fold
- increase in programmed cell death vs untreated cells (MCF-7 cells [2]): 21 fold
- proportion of cells in late-stage apoptosis (MCF-7 cells [2]; control 0.29%): 12.42%
- proportion of cells in early apoptosis (MCF-7 cells [2]; control 0.51%): 26.39%
- proportion of cells suffering necrosis (MCF-7 cells [2]; untreated 1.2%): 3.58%
- total programmed cell death (MCF-7 cells [2]; untreated cells 2.02%): 42.39%
- reduction of topo II enzyme in comparison to untreated control cells [3]: 6.5 fold
- IC50 at 48 h [4]: 33.7 ± 2.04 µM
- percentage of cells in the pre-G1 phase (MCF-7 cells [5]; untreated control 2.02%): 42.39%
- percentage of cells in the G2/M phase (%DIP G2/M) (MCF-7 cells [5]; untreated control 11.65%): 6.52%
- proportion of cells in the S phase (%DIP S) (MCF-7 cells [5]; untreated control 32.89%): 47.12%
- percentage of cells in the G0/G1 phase (%DIP G1) (MCF-7 cells [5]; untreated control 55.46%): 46.36%
- IC50 (MCF-7 cells [1]): 1.85 ± 0.11 µM
